Among the data in ChEMBL document CHEMBL1156152, “Targeted delivery of paclitaxel to tumor cells: synthesis and in vitro evaluation” (J Med Chem, 2010) are Activity and IC50 values, retold here.

The source made the active and inactive calls. The rule behind the calls is not given here.

Data set [1] concerns KB-V1. In words: Cytotoxicity against paclitaxel-resistant human KBV1 cells assessed as decrease in cell viability after 72 hrs by neutral red dye assay. In kind it is functional, cell-based. An outline of the steps:
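KB-V1 cells grown in D-MEM/F12 with 10% FBS, penicillin/streptomycin, 2 mM L-glutamine and vinblastine (1 μg/ml), 37 °C, 5% CO2. Plated at 20,000 cells/well, adhered 24 h, treated with graded concentrations in triplicate for 72 h; neutral red (50 μg/ml, 30 min) uptake, dye extracted in acidic ethanol, read at 570 nm.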

For data set [2], the system named is KB 3-1. In words: (§1) Cytotoxicity against paclitaxel-sensitive human KB3-1 cells assessed as decrease in cell viability after 72 hrs by neutral red dye assay. In kind it is functional, cell-based. Put shortly:
(§2)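 KB-3-1 head and neck cancer cells kept in D-MEM/F12 with 10% FBS, penicillin/streptomycin, 2 mM L-glutamine, 37 °C, 5% CO2. Seeded 20,000 cells/well, adhered 24 h, then given varying concentrations in triplicate for 72 h. Viable cells took up neutral red (50 μg/ml, 30 min); dye dissolved in 0.5 N HCl with 35% ethanol, absorbance 570 nm.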

A short description of data set [3]: as §1. In kind it is functional, cell-based. As to conditions: KB 3-1, 72 h. An outline of the steps: as §2
The subject of data set [4] is HUVEC. The data set can be described thus: Cytotoxicity against TPA-treated HUVEC assessed as decrease in cell viability after 72 hrs by neutral red dye assay. In kind it is cell-based. As to conditions: human. An outline of the steps:
(§3)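 HUVECs cultured overnight with or without TPA (100 nM phorbol ester) to induce tissue factor, then plated 20,000 cells/well, adhered 24 h, and exposed to graded drug concentrations for 72 h in triplicate. Viability read by neutral red uptake (50 μg/ml, 30 min, 37 °C), PBS washes, dye extracted in 0.5 N HCl/35% ethanol, absorbance at 570 nm.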

Data set [5] concerns HUVEC. The data set can be described thus: Cytotoxicity against HUVEC assessed as decrease in cell viability after 72 hrs by neutral red dye assay. In kind it is cell-based. As to conditions: human. An outline of the steps: as §3

Turning to `CC(=O)O[C@H]1C(=O)[C@]2(C)[C@@H](OC(=O)CCC(=O)N[C@@H](Cc3ccccc3)C(=O)N[C@@H](Cc3ccccc3)C(=O)N[C@@H](CCCNC(=N)N)C(=O)CCl)C[C@H]3OC[C@@]3(OC(C)=O)[C@H]2[C@H](OC(=O)c2ccccc2)[C@]2(O)C[C@H](OC(=O)[C@H](O)[C@@H](NC(=O)c3ccccc3)c3ccccc3)C(C)=C1C2(C)C`, the outcome in data set [1] was inactive. In addition, the Activity entry in data set [2] was “Dose-dependent effect”. Besides, the IC50 in data set [3] is 130 nM.
`CC(=O)O[C@H]1C(=O)[C@@]2(C)[C@H]([C@H](OC(=O)c3ccccc3)[C@]3(O)C[C@H](OC(=O)[C@H](OC(=O)CCC(=O)N[C@@H](Cc4ccccc4)C(=O)N[C@@H](Cc4ccccc4)C(=O)N[C@@H](CCCNC(=N)N)C(=O)CCl)[C@@H](NC(=O)c4ccccc4)c4ccccc4)C(C)=C1C3(C)C)[C@]1(OC(C)=O)CO[C@@H]1C[C@@H]2O`: the Activity entry in data set [4] was “Not Active”; in data set [2] it was “Dose-dependent effect”. Besides, the outcome in data set [1] was inactive. The concentration for half-maximal inhibition (IC50) in data set [3] amounted to 12 nM.
Turning to `CC(=O)O[C@H]1C(=O)[C@@]2(C)[C@H]([C@H](OC(=O)c3ccccc3)[C@]3(O)C[C@H](OC(=O)[C@H](O)[C@@H](NC(=O)c4ccccc4)c4ccccc4)C(C)=C1C3(C)C)[C@]1(OC(C)=O)CO[C@@H]1C[C@@H]2O` [PACLITAXEL], the result in data set [4] and in data set [5] was Active. In data set [1], the outcome was inactive. Moreover, the half-maximal inhibitory concentration (IC50) in data set [3] was found to be 1.2 nM.

As usually defined, the IC50 is the concentration that inhibits the measured activity by half.
